Source: paper PMC6190495 (Journal of Pharmaceutical Analysis, 2018)
Where two headings read alike, the source gives them in different places.

Legend:
[1] = assay type: in vivo, human; details: for Tmax / concentration at 2 h / half-life: human, po; for AUC0-t: single oral tablet 4/1.25 mg, fasting, mean ± SD
Procedure, shortened: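 Ten healthy Chinese volunteers, fasted at least 10 h overnight, took one oral ACE-inhibitor/diuretic combination tablet (4 mg/1.25 mg) with 240 mL warm water. Blood was drawn into two K2EDTA tubes pre-dose and at 0.25–48 h. One tube was spun (3000 rpm, 10 min) for plasma and the other kept as whole blood, both stored at −80 °C. Parent drugs were extracted by acetonitrile precipitation and the metabolite by 14% perchloric acid, then measured by LC-MS/MS against internal standard. AUC0-t ran to 6 h for the ACE inhibitor and to 48 h otherwise.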

[2] = cited from earlier work
[3] = cited from earlier work; remark: listed apart in the source
[4] = whole blood, dose 1.5 mg, indapamide sustained-release tablets, ref 11
[5] = whole blood, dose 1.5 mg, indapamide sustained-release tablets, ref 21

Tmax ([1]; plasma) [h]	concentration at 2 h ([1]; plasma) [ng/mL]	half-life ([1]; plasma) [h]	Tmax ([1]; whole blood) [h]	concentration at 2 h ([1]; whole blood) [ng/mL]	half-life ([1]; whole blood) [h]	Structure (SMILES)	Cmax ([3]; plasma, dose 4 mg, ref 22) [ng/mL]	Tmax ([3]; plasma, dose 4 mg, ref 22) [h]	Cmax ([3]; plasma, dose 4 mg, ref 24) [ng/mL]	Tmax ([3]; plasma, dose 4 mg, ref 24) [h]	AUC0-t ([3]; plasma, dose 4 mg, t = 120 h) [ng·h/mL]	other results
1.8 ± 0.8	5.32	13.4 ± 2.4	1.6 ± 0.6	14.9	13.5 ± 1.6	CC1Cc2ccccc2N1NC(=O)c1ccc(Cl)c(S(N)(=O)=O)c1 (stereo not shown) [Indapamide, indapamide]	–	–	–	–	–	AUC0-t ([1]; whole blood, t = 48 h): 882 ± 126 ng·h/mL; Binding to the red blood cell [2]: high binding to the red blood cell; Tmax ([3]; whole blood, dose 1.25 mg): 2.4 ± 1.1 h; AUC0-t ([3]; whole blood, dose 1.25 mg, t = 96 h): 1152 ± 429 ng·h/mL; Cmax [3, 4]: 43.6 ± 16.1 ng/mL; Tmax [3, 4]: 10.3 ± 5.3 h; Cmax [3, 5]: 41.1 ± 7.6 ng/mL; Tmax [3, 5]: 8.0 ± 3.0 h; AUC0-t ([3]; whole blood, dose 1.5 mg, indapamide sustained-release tablets, t = 96 h, ref 11): 1318 ± 303 ng·h/mL; AUC0-t ([3]; whole blood, dose 1.5 mg, indapamide sustained-release tablets, t = 96 h, ref 21): 1268 ± 279 ng·h/mL
0.65 ± 0.1	11.1	0.96 ± 0.3	0.7 ± 0.2	7.35	1.11 ± 0.4	CCC[C@H](N[C@@H](C)C(=O)N1[C@H](C(=O)O)C[C@@H]2CCCC[C@@H]21)C(=O)OCC [Perindopril, perindopril]	63.9 ± 18.0	0.66 ± 0.2	72 ± 20	0.75	106 ± 32	AUC0-t ([1]; plasma, t = 6 h): 51.4 ± 12.8 ng·h/mL; Binding in blood [2]: bind mainly to plasma protein in blood; Cmax ([3]; plasma, dose 4 mg, ref 16): 36.5 ± 11.4 ng/mL; Tmax ([3]; plasma, dose 4 mg, ref 16): 0.66 ± 0.2 h; AUC0-t ([3]; plasma, dose 4 mg, t = 5 h): 70.3 ± 14.4 ng·h/mL; AUC0-t ([3]; plasma, dose 4 mg, t = 96 h): 41.7 ± 10.0 ng·h/mL
6.4 ± 1.3	2.49	17 ± 6.5	5.8 ± 1.1	1.31	18.2 ± 7.3	CCC[C@H](N[C@@H](C)C(=O)N1[C@H](C(=O)O)C[C@@H]2CCCC[C@@H]21)C(=O)O [Perindoprilat, perindoprilat]	5.91 ± 2.9	6.3 ± 1.2	4.9 ± 2.7	6	191 ± 76	AUC0-t ([1]; plasma, t = 48 h): 108 ± 34.7 ng·h/mL; Cmax ([3]; plasma, dose 4 mg, one significant digit): 5 ± 2 ng/mL; Tmax ([3]; plasma, dose 4 mg, ref 23): 4.3 ± 2.9 h; AUC0-t ([3]; plasma, dose 4 mg, t = 72 h, ref 22): 111 ± 18.4 ng·h/mL; AUC0-t ([3]; plasma, dose 4 mg, t = 72 h, ref 23): 92 ± 30 ng·h/mL
